eIF4H inh: human eIF4H binding inhibitors, primary screen, translation initiation inhibitor project, biochemical, uHTS, fluorescence polarization; eIF4H fluorescence polarization binding assay; inhibition, % at 35 µM; actives 0.94% (n = 290,000); AID 2012, 2009;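 further: calls also rest on retests at 20 µM and on dose response follow-up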
DNA FID counter: compounds displacing fluorescent DNA intercalator, primary screen, artefact control for HCV NS3 helicase inhibitor project, biochemical, FID fluorescence; inhibition, % at 7.9 µM; actives 0.17% (n = 290,000); DNA fluorescent intercalator displacement; in the data active means inhibition above about 37%;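 further: higher means more ethidium bromide displaced from hairpin DNA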
HCV NS3 hel inh: inhibitors of HCV NS3 helicase, primary screen, biochemical, Cy5 molecular beacon fluorescence; Hepatitis C virus NS3 helicase; NS3 helicase DNA unwinding; inhibition, % at 10.9 µM; actives 0.56% (n = 290,000);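 active means inhibition above the mean of all tested compounds plus 3 SD, set per campaign, cut at about 35% in these data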
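System: HCV NS3 helicase fragment; control set: DMSO and thioflavine S; technique: Cy5 fluorescence at 0 and 60 min, beacon hairpin quenching; reagent: beacon DNA duplex substrate plus ATP; replicates: singlicate; schedule: 1 h reaction at 25 °C, ATP-initiated; medium: MOPS buffer pH 6.5 with MgCl2, DTT, Tween20, BSA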
core dimer inh: inhibitors of HCV core protein dimerization, primary screen, biochemical, TR-FRET, high-throughput; TR-FRET GST/Flag-core106 dimerization, 1536-well; inhibition, % at 5 µM; actives 0.33% (n = 300,000); AID 1899, 2009;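 active means inhibition above the mean of all tested compounds plus 3 SD, set per screening campaign, cut at about 45% in these data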
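Material: Tagged HCV core106 pair (GST and Flag) | Amount: GST-core106 13.5 nM, Flag-core106 17 nM | Medium: KF-containing HEPES buffer, pH 7.45, DTT, CHAPS, BSA | Reagent: Eu donor and XL665 acceptor anti-tag antibodies | Schedule: 4 h at 22.5 °C | Technique: Time-resolved FRET, ex 340 nm, em 617 and 671 nm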
PABP FP inh: PABP poly(A) RNA binding inhibitors, primary screen, biochemical, fluorescence polarization, uHTS; actives 1% (n = 290,000); Polyadenylate-binding protein 1 (Homo sapiens), P11940; inhibition, % at 35 µM;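 further: calls also rest on retests at 20 µM and on dose response follow-up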
MLLE-PAM2 inh: inhibitors of PABP1 MLLE–PAM2 peptide binding, primary screen, biochemical, fluorescence polarization, FITC-PAM2, GST-MLLE. Polyadenylate-binding protein 1 (Homo sapiens), P11940. inhibition, % at 20 µM. actives 0.36% (n = 360,000). AID 588489, 2011; in the data active means inhibition above about 35%, passing the limit was not always enough
Numbers stand for hits; n = inactive; u = inconclusive; x = not tested or not shown; + = active, no number. Hits are enriched below; roughly 2% of the tested compounds scored in any of these assays. Unless noted, how the calls were made is not given here.

SMILES | eIF4H inh | DNA FID counter | HCV NS3 hel inh | core dimer inh | PABP FP inh | MLLE-PAM2 inh
Cc1cc(-c2nnc(CCC(=O)NCc3ccc(OC(F)(F)F)cc3)o2)no1 | n | n | n | n | n | n
O=C(O)c1cnn(-c2ccccc2)c1-c1ccncc1 | 57 | n | n | n | n | n
COc1cccc(CNC(=O)c2ccc(S(=O)(=O)N3CCOCC3)cc2)c1 | x | x | x | x | x | n
COc1cc(/C=C2/C(=O)NN(c3cccc(C)c3)C2=O)cc([N+](=O)[O-])c1O | n | n | n | n | n | n
CC(C)(CO)Nc1ncnc2onc(-c3ccc(F)cc3)c12 | 92 | n | n | n | 74 | n
CCCc1c(C)[nH]c2ccc(C(=O)O)cc2c1=S | 56.0 | n | n | x | 55.2 | n
CN1CCN(CCNC(=O)c2ccc3nc(-c4ccc(F)cc4)c(-c4ccc(F)cc4)nc3c2)CC1 | n | 47.5 | n | n | n | n
O=C(O)COc1ccc2c(c1)O/C(=C\c1cccs1)C2=O | n | n | n | n | n | n
CN(C)CCCN(C(=O)c1cc(-c2cccs2)nc2ccccc12)c1nc2ccc(F)cc2s1 | n | 40 | n | n | n | n
NS(=O)(=O)c1ccc(N=Nc2c[nH]c(=O)c(O)c2)cc1 | 54 | n | n | n | 33 | n
CC(=O)NC(=S)c1c(N)n(Cc2ccccc2)c(=O)n(C)c1=O | n | n | n | n | n | x
CCC1CCCCN1C(=S)NC(=O)c1cccc([N+](=O)[O-])c1 (centres undefined) | n | n | n | n | n | 42
Cc1cc(C)nc(SCNC(=O)c2ccc(Cl)cc2)n1 | n | n | n | n | n | 44
O=C(CSc1nc2scc(-c3ccco3)c2c(=O)n1-c1ccccc1)N1CCOCC1 | n | n | n | n | n | n
CCN(CC)CCNC(=O)CCN1N=C(c2ccccc2)CCC1=O | n | n | n | n | n | n
Cc1c(C(=O)O)sc2nc(SCC(=O)Nc3ccc(S(=O)(=O)NC(C)(C)C)cc3)[nH]c(=O)c12 | n | n | n | n | n | n
CC(C)c1nnc(NC(=O)CS(=O)(=O)Cc2ccccc2)s1 | n | n | n | n | n | 41.1
Cc1nc2c3cc(Cl)ccc3n(CCN3CCCCC3)c2s1 | n | 39.2 | n | n | n | n
CC1(C)S[C@@H]2[C@H](NC(=O)COc3ccccc3)C(=O)N2C1C(=O)OCC1CCCCC1 (some centres undefined) | x | x | x | n | x | n
Cc1c(Cl)cccc1NC(=S)NCc1cccn1C | n | n | n | n | n | n
Cc1cc(C(=O)CSc2nnc(-c3ccccc3)o2)c(C)n1CC1COc2ccccc2O1 (centres undefined) | u | n | n | n | u | n
Cc1ccccc1Nc1nc(Cl)c(C=O)s1 | 77.5 | n | n | n | 30.8 | n
Cc1cc(C)c2c(=O)[nH]c(=O)n(Cc3ccccc3)c2n1 | 103 | n | n | n | 96 | n
Nc1cccc2c1C(=O)N(c1ccccc1)C2=O | x | x | x | n | x | 48
Cc1ccc(C(=O)OCC(=O)N(Cc2ccccc2)C(C)C)cc1C | x | x | x | x | x | n
Cc1cc(/C=N/NC(=O)COc2cccc3cccnc23)c(C)n1-c1ccc(O)cc1 | n | n | n | n | + | n
CCOc1ccc(C(Nc2ccc(C)cc2)P2(=O)OCC(C)(C)CO2)cc1 (centres undefined) | 98 | n | n | n | 36 | n
O=C1C(=Cc2cccn2-c2ccc(O)cc2)C(=O)c2ccccc21 | u | n | n | 60.8 | u | n
